Measurements as given in ChEMBL document CHEMBL4627265, “Optimization of 8-oxoadenines with toll-like-receptor 7 and 8 activity” (Bioorg Med Chem Lett, 2020).
Activity calls are given as the source filed them.

How the values were obtained:
Assay type in all cases: cell-based
[1] = biological target: T1, Toll-like receptor 7 (Homo sapiens) (UniProt Q9NYK1); assay: Agonist activity at TLR7 in human PBMC assessed as induction of plasmacytoid dendritic cell maturation by measuring CD80 level at 0.1 uM after 6 hrs by flow cytometry
T1 sequence (whole entry): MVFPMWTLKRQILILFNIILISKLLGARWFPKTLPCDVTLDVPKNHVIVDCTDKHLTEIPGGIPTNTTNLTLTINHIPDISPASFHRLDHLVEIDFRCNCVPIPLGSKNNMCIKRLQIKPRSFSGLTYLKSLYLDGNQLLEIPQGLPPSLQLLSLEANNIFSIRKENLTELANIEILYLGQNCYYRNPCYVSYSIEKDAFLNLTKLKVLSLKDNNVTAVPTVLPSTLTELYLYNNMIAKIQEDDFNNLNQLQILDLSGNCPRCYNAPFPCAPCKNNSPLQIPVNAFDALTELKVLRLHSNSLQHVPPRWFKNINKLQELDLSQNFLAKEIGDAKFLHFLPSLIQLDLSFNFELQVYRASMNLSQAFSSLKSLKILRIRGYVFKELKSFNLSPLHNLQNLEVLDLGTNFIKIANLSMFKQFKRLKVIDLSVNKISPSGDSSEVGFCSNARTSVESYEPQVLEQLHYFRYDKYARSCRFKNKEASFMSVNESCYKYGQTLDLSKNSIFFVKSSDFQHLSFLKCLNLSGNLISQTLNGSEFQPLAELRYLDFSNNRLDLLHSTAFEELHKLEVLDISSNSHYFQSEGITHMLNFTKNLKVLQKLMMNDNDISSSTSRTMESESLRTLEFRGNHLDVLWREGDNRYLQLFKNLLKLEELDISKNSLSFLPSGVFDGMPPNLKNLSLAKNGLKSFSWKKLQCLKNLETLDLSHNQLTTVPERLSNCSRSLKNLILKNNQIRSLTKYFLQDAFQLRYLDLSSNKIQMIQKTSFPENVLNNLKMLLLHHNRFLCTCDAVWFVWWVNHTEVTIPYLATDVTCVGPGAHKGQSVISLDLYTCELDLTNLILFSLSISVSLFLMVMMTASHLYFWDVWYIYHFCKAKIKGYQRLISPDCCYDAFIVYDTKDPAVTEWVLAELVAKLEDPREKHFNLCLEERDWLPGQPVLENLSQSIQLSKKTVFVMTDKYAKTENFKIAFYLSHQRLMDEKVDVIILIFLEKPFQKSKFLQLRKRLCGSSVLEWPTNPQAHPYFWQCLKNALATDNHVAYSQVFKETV
Procedure, shortened: (§1)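 hPBMCs stimulated 6 h at a single 0.1 μM dose; HLA-DR, MHC-I, CD80 and CD86 on mDCs and pDCs measured by flow cytometry, expressed as fold change versus unstimulated cells. Mean ± SD of three independent experiments in three different donors.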

[2] = biological target: T1, Toll-like receptor 7 (Homo sapiens); assay: Agonist activity at TLR7 in human PBMC assessed as induction of plasmacytoid dendritic cell maturation by measuring HLA-DR level at 0.1 uM after 6 hrs by flow cytometry; procedure, shortened: as §1
[3] = biological target: T2, Toll-like receptor 8 (Homo sapiens) (UniProt Q9NR97); assay: Agonist activity at TLR8 in human PBMC assessed as induction of myeloid dendritic cell maturation by measuring CD86 level at 0.1 uM after 6 hrs by flow cytometry; procedure, shortened: as §1
T2 sequence (whole entry): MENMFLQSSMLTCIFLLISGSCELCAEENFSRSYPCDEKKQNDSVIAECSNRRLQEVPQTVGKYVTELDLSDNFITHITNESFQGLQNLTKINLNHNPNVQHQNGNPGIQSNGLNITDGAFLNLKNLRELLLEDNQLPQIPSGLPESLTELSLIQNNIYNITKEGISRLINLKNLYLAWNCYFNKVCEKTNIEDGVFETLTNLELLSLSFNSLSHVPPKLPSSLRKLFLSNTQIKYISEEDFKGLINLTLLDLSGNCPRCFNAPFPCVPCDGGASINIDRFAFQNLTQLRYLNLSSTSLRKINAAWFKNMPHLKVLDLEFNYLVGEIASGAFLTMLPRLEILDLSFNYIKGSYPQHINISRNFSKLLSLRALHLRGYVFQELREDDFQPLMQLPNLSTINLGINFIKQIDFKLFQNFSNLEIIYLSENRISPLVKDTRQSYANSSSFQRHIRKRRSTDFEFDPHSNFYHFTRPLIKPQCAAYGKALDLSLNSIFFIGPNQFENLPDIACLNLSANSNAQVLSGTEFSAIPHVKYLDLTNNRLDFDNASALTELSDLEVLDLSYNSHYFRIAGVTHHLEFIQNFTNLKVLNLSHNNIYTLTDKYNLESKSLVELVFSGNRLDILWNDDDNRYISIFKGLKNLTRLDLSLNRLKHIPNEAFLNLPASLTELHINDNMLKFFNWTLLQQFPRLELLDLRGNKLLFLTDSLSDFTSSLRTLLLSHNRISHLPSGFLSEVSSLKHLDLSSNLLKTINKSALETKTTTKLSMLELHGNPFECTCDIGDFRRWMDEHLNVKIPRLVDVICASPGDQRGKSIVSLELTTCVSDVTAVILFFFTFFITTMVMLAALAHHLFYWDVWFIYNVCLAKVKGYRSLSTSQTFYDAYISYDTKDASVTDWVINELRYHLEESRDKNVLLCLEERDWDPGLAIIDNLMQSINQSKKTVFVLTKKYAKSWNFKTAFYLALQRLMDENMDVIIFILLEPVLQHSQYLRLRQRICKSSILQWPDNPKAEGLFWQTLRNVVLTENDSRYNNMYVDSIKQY

Measured: Activity

Nc1nc(OCCCCO)nc2c1[nH]c(=O)n2CC1CCNCC1
inactive: all assays above
